Converted amounts (≈) assume the structure as drawn.
Key:
Type in all cases: functional
[1] = test system: Mycobacterium tuberculosis; assay: Antimycobacterial activity against Mycobacterium tuberculosis H37Rv ATCC 27294 incubated for 7 days by microplate Alamar Blue assay; conditions: H37Rv ATCC 27294, 168 h
Summary of the method: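 Fluorescence read-out. MIC is the lowest concentration that reduces fluorescence by at least 90% relative to the mean of replicate bacterium-only controls. Isoniazid and rifampicin were included as reference drugs.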

[2] = test system: Escherichia coli; assay: Antibacterial activity against Escherichia coli ATCC 25922 after 18 to 24 hrs by two-fold serial dilution method
Summary of the method: (§1)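 Twofold serial dilution in agar media against Gram-positive and Gram-negative strains. Plates incubated at 35 °C for 18–24 h. MIC read as the lowest compound concentration giving complete inhibition of bacterial growth.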

[3] = test system: Escherichia coli; assay: Antibacterial activity against extended-spectrum beta-lactamase producing Escherichia coli 14-1 after 18 to 24 hrs by two-fold serial dilution method; summary of the method: as §1
[4] = test system: Escherichia coli; assay: Antibacterial activity against extended-spectrum beta-lactamase producing Escherichia coli 14-2 after 18 to 24 hrs by two-fold serial dilution method; summary of the method: as §1
[5] = test system: Escherichia coli; assay: Antibacterial activity against Escherichia coli 14-1 after 18 to 24 hrs by two-fold serial dilution method; summary of the method: as §1
[6] = test system: Escherichia coli; assay: Antibacterial activity against Escherichia coli 14-2 after 18 to 24 hrs by two-fold serial dilution method; summary of the method: as §1
[7] = test system: Klebsiella pneumoniae; assay: Antibacterial activity against extended-spectrum beta-lactamase producing Klebsiella pneumoniae 14-17 after 18 to 24 hrs by two-fold serial dilution method; summary of the method: as §1
[8] = test system: Klebsiella pneumoniae; assay: Antibacterial activity against extended-spectrum beta-lactamase producing Klebsiella pneumoniae 14-18 after 18 to 24 hrs by two-fold serial dilution method; summary of the method: as §1
[9] = test system: Klebsiella pneumoniae; assay: Antibacterial activity against extended-spectrum beta-lactamase producing Klebsiella pneumoniae 14-19 after 18 to 24 hrs by two-fold serial dilution method; summary of the method: as §1
[10] = test system: Klebsiella pneumoniae; assay: Antibacterial activity against Klebsiella pneumoniae 14-1 after 18 to 24 hrs by two-fold serial dilution method; summary of the method: as §1
[11] = test system: Klebsiella pneumoniae; assay: Antibacterial activity against Klebsiella pneumoniae 14-2 after 18 to 24 hrs by two-fold serial dilution method; summary of the method: as §1
[12] = test system: Klebsiella pneumoniae; assay: Antibacterial activity against Klebsiella pneumoniae 14-3 after 18 to 24 hrs by two-fold serial dilution method; summary of the method: as §1
[13] = test system: Klebsiella pneumoniae; assay: Antibacterial activity against Klebsiella pneumoniae 14-4 after 18 to 24 hrs by two-fold serial dilution method; summary of the method: as §1
[14] = test system: Pseudomonas aeruginosa; assay: Antibacterial activity against Pseudomonas aeruginosa ATCC 27853 after 18 to 24 hrs by two-fold serial dilution method; summary of the method: as §1
[15] = test system: Pseudomonas aeruginosa; assay: Antibacterial activity against Pseudomonas aeruginosa 14-9 after 18 to 24 hrs by two-fold serial dilution method; summary of the method: as §1
[16] = test system: Pseudomonas aeruginosa; assay: Antibacterial activity against Pseudomonas aeruginosa 14-14 after 18 to 24 hrs by two-fold serial dilution method; summary of the method: as §1
[17] = test system: Pseudomonas aeruginosa; assay: Antibacterial activity against Pseudomonas aeruginosa 14-15 after 18 to 24 hrs by two-fold serial dilution method; summary of the method: as §1
[18] = test system: Pseudomonas aeruginosa; assay: Antibacterial activity against Pseudomonas aeruginosa 14-16 after 18 to 24 hrs by two-fold serial dilution method; summary of the method: as §1
[19] = test system: Staphylococcus aureus; assay: Antibacterial activity against Staphylococcus aureus CMCC 26003 after 18 to 24 hrs by two-fold serial dilution method; summary of the method: as §1
[20] = test system: Staphylococcus aureus; assay: Antibacterial activity against methicillin-sensitive Staphylococcus aureus 14-1 after 18 to 24 hrs by two-fold serial dilution method; summary of the method: as §1
[21] = test system: Staphylococcus aureus; assay: Antibacterial activity against methicillin-sensitive Staphylococcus aureus 14-3 after 18 to 24 hrs by two-fold serial dilution method; summary of the method: as §1
[22] = test system: Staphylococcus aureus; assay: Antibacterial activity against methicillin-sensitive Staphylococcus aureus 14-4 after 18 to 24 hrs by two-fold serial dilution method; summary of the method: as §1
[23] = test system: Staphylococcus aureus; assay: Antibacterial activity against methicillin-resistant Staphylococcus aureus 14-4 after 18 to 24 hrs by two-fold serial dilution method
Summary of the method: (§2)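 Agar media, standard twofold serial dilution. MIC is the lowest concentration giving complete inhibition of bacterial growth after incubation at 35 °C for 18–24 h. Ciprofloxacin and levofloxacin were run as comparators.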

[24] = test system: Staphylococcus aureus; assay: Antibacterial activity against methicillin-resistant Staphylococcus aureus 14-5 after 18 to 24 hrs by two-fold serial dilution method; summary of the method: as §2
[25] = test system: Staphylococcus epidermidis; assay: Antibacterial activity against methicillin-sensitive Staphylococcus epidermidis 14-2 after 18 to 24 hrs by two-fold serial dilution method; summary of the method: as §1
[26] = test system: Staphylococcus epidermidis; assay: Antibacterial activity against methicillin-resistant Staphylococcus epidermidis 14-21 after 18 to 24 hrs by two-fold serial dilution method; summary of the method: as §2
[27] = test system: Staphylococcus epidermidis; assay: Antibacterial activity against methicillin-resistant Staphylococcus epidermidis 14-22 after 18 to 24 hrs by two-fold serial dilution method; summary of the method: as §2
[28] = test system: Staphylococcus epidermidis; assay: Antibacterial activity against methicillin-resistant Staphylococcus epidermidis 14-37 after 18 to 24 hrs by two-fold serial dilution method; summary of the method: as §2
[29] = test system: Staphylococcus epidermidis; assay: Antibacterial activity against methicillin-resistant Staphylococcus epidermidis 14-39 after 18 to 24 hrs by two-fold serial dilution method; summary of the method: as §2
[30] = test system: Streptococcus pneumoniae; assay: Antibacterial activity against methicillin-resistant Streptococcus pneumoniae ATCC 19615 after 18 to 24 hrs by two-fold serial dilution method; summary of the method: as §2
[31] = test system: Enterococcus faecium; assay: Antibacterial activity against Enterococcus faecium 14-2 after 18 to 24 hrs by two-fold serial dilution method; summary of the method: as §1
[32] = test system: Enterococcus faecium; assay: Antibacterial activity against Enterococcus faecium 14-5 after 18 to 24 hrs by two-fold serial dilution method; summary of the method: as §1
[33] = test system: Enterococcus faecium; assay: Antibacterial activity against Enterococcus faecium 14-6 after 18 to 24 hrs by two-fold serial dilution method; summary of the method: as §1
[34] = test system: Enterococcus faecalis; assay: Antibacterial activity against Enterococcus faecalis 14-1 after 18 to 24 hrs by two-fold serial dilution method; summary of the method: as §1
[35] = test system: Enterococcus faecalis; assay: Antibacterial activity against Enterococcus faecalis 14-2 after 18 to 24 hrs by two-fold serial dilution method; summary of the method: as §1
[36] = test system: Staphylococcus aureus; assay: Potency index, ratio of ciprofloxacin MIC to compound MIC for methicillin-resistant Staphylococcus aureus 14-4
[37] = test system: Staphylococcus aureus; assay: Potency index, ratio of ciprofloxacin MIC to compound MIC for methicillin-resistant Staphylococcus aureus 14-5
[38] = test system: Staphylococcus epidermidis; assay: Potency index, ratio of ciprofloxacin MIC to compound MIC for methicillin-resistant Staphylococcus epidermidis 14-21
[39] = test system: Staphylococcus epidermidis; assay: Potency index, ratio of ciprofloxacin MIC to compound MIC for methicillin-resistant Staphylococcus epidermidis 14-22
[40] = test system: Staphylococcus epidermidis; assay: Potency index, ratio of ciprofloxacin MIC to compound MIC for methicillin-resistant Staphylococcus epidermidis 14-37
[41] = test system: Staphylococcus epidermidis; assay: Potency index, ratio of ciprofloxacin MIC to compound MIC for methicillin-resistant Staphylococcus epidermidis 14-39
[42] = test system: Enterococcus faecium; assay: Potency index, ratio of ciprofloxacin MIC to compound MIC for Enterococcus faecium 14-2
[43] = test system: Enterococcus faecium; assay: Potency index, ratio of ciprofloxacin MIC to compound MIC for Enterococcus faecium 14-5
[44] = test system: Enterococcus faecium; assay: Potency index, ratio of ciprofloxacin MIC to compound MIC for Enterococcus faecium 14-6
[45] = test system: Enterococcus faecalis; assay: Potency index, ratio of ciprofloxacin MIC to compound MIC for Enterococcus faecalis 14-1
[46] = test system: Enterococcus faecalis; assay: Potency index, ratio of ciprofloxacin MIC to compound MIC for Enterococcus faecalis 14-2
[47] = test system: Staphylococcus aureus; assay: Potency index, ratio of levofloxacin MIC to compound MIC for methicillin-resistant Staphylococcus aureus 14-4
[48] = test system: Staphylococcus aureus; assay: Potency index, ratio of levofloxacin MIC to compound MIC for methicillin-resistant Staphylococcus aureus 14-5
[49] = test system: Staphylococcus epidermidis; assay: Potency index, ratio of levofloxacin MIC to compound MIC for methicillin-resistant Staphylococcus epidermidis 14-21
[50] = test system: Staphylococcus epidermidis; assay: Potency index, ratio of levofloxacin MIC to compound MIC for methicillin-resistant Staphylococcus epidermidis 14-22
[51] = test system: Staphylococcus epidermidis; assay: Potency index, ratio of levofloxacin MIC to compound MIC for methicillin-resistant Staphylococcus epidermidis 14-37
[52] = test system: Staphylococcus epidermidis; assay: Potency index, ratio of levofloxacin MIC to compound MIC for methicillin-resistant Staphylococcus epidermidis 14-39
[53] = test system: Enterococcus faecium; assay: Potency index, ratio of levofloxacin MIC to compound MIC for Enterococcus faecium 14-2
[54] = test system: Enterococcus faecium; assay: Potency index, ratio of levofloxacin MIC to compound MIC for Enterococcus faecium 14-5
[55] = test system: Enterococcus faecium; assay: Potency index, ratio of levofloxacin MIC to compound MIC for Enterococcus faecium 14-6
[56] = test system: Enterococcus faecalis; assay: Potency index, ratio of levofloxacin MIC to compound MIC for Enterococcus faecalis 14-1
[57] = test system: Enterococcus faecalis; assay: Potency index, ratio of levofloxacin MIC to compound MIC for Enterococcus faecalis 14-2

CO/N=C1/CN(c2c(F)cc3c(=O)c(C(=O)O)cn4c3c2OC[C@@H]4C)CC1(C)CNC1CC1 (some centres not stated)
MIC90 [1]: 0.64 µg/mL (≈ 1.4 µM) | MIC [2]: 2 µg/mL (≈ 4.36 µM) | MIC [3]: 4 µg/mL (≈ 8.72 µM) | MIC [4]: > 128 µg/mL | MIC [5]: 64 µg/mL (≈ 140 µM) | MIC [6]: 64 µg/mL (≈ 140 µM) | MIC [7]: 16 µg/mL (≈ 34.9 µM) | MIC [8]: 16 µg/mL (≈ 34.9 µM) | MIC [9]: 32 µg/mL (≈ 69.8 µM) | MIC [10]: 16 µg/mL (≈ 34.9 µM) | MIC [11]: 16 µg/mL (≈ 34.9 µM) | MIC [12]: 128 µg/mL (≈ 279 µM) | MIC [13]: > 128 µg/mL | MIC [14]: 16 µg/mL (≈ 34.9 µM) | MIC [15]: 8 µg/mL (≈ 17.4 µM) | MIC [16]: 32 µg/mL (≈ 69.8 µM) | MIC [17]: 32 µg/mL (≈ 69.8 µM) | MIC [18]: 32 µg/mL (≈ 69.8 µM) | MIC [19]: < 0.008 µg/mL | MIC [20]: 2 µg/mL (≈ 4.36 µM) | MIC [21]: 0.015 µg/mL (≈ 0.0327 µM) | MIC [22]: 0.015 µg/mL (≈ 0.0327 µM) | MIC [23]: 4 µg/mL (≈ 8.72 µM) | MIC [24]: 4 µg/mL (≈ 8.72 µM) | MIC [25]: 8 µg/mL (≈ 17.4 µM) | MIC [26]: 4 µg/mL (≈ 8.72 µM) | MIC [27]: 2 µg/mL (≈ 4.36 µM) | MIC [28]: 2 µg/mL (≈ 4.36 µM) | MIC [29]: 2 µg/mL (≈ 4.36 µM) | MIC [30]: 0.5 µg/mL (≈ 1.09 µM) | MIC [31]: 4 µg/mL (≈ 8.72 µM) | MIC [32]: 4 µg/mL (≈ 8.72 µM) | MIC [33]: 8 µg/mL (≈ 17.4 µM) | MIC [34]: 8 µg/mL (≈ 17.4 µM) | MIC [35]: 0.5 µg/mL (≈ 1.09 µM) | Ratio [36]: 2 | Ratio [37]: 2 | Ratio [38]: 2 | Ratio [39]: 2 | Ratio [40]: 2 | Ratio [41]: 2 | Ratio [42]: 2 | Ratio [43]: 2 | Ratio [44]: 2 | Ratio [45]: 2 | Ratio [46]: 2 | Ratio [47]: 2 | Ratio [48]: 2 | Ratio [49]: 2 | Ratio [50]: 2 | Ratio [51]: 2 | Ratio [52]: 2 | Ratio [53]: 2 | Ratio [54]: 2 | Ratio [55]: 2 | Ratio [56]: 2 | Ratio [57]: 2
